PGC1a acetyl up = raises PGC1a acetylation signal in U2OS cells. activation, % at 15.6 µM. 350,000 compounds, 0.21% hits. U2OS PGC1a acetylation AlphaScreen, overnight;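 active = every replicate reaching activation of at least 50%, whatever the mean replicate activation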;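 note: hits raise the AlphaScreen acetylation signal above neutral controls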
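Test system: U2OS cells expressing flag-PGC1a plus GCN5; Amount: 7000 U2OS cells per well; Compound: single test concentration per compound; Incubation: compound overnight at 37 °C, each detection step 1 h RT; Signal: AlphaScreen lysate read.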
Each line names hits and unclear results; the compound was inactive in the other large screens. The sample as a whole holds a higher share of hits than the screen did.

CCN(CC)C(=O)CSc1nnc(-c2cccnc2)n1Cc1ccccc1	none
CCOc1ccc(Nc2ncnc3ccc([N+](=O)[O-])cc23)cc1	none
CC(C(=O)OCn1nnc2ccccc2c1=O)N1C(=O)c2ccccc2C1=O (stereo not given)	none
O=[N+]([O-])c1ccc(N=Nc2c(Cl)cc(O)cc2Cl)cc1	PGC1a acetyl up 53.4
CC(C)(O)c1cc(=O)sc2nc3ccccc3n12	none
COC(=O)c1cc(C(=O)N2CCN(c3cccc(Cl)c3)CC2)cc([N+](=O)[O-])c1	PGC1a acetyl up 77.5
CNC[C@@H]1OCCCC[C@H](C)Oc2ccc(NS(=O)(=O)c3cccs3)cc2C(=O)N([C@H](C)CO)C[C@@H]1C	none
CCOC(=O)Cn1cc(/C=C(/C#N)C(=O)NC(C)C)c2ccccc21	none
CN1CCN2c3ncccc3Cc3ccccc3[C@@H]2C1	none
O=C(NCc1ccco1)c1ccc(Cn2c(=O)c3ccccc3n(Cc3ccc(Cl)cc3)c2=O)cc1	PGC1a acetyl up 88
CC1CCCCC1NC(=O)C1CCN(S(=O)(=O)N2CCOCC2)CC1 (stereo not given)	none
COc1cc(CNC(=O)c2cc(-c3cc(C)cc(F)c3)n[nH]2)cc(OC)c1	none
Cc1c(/C(O)=C2\C(=O)C(=O)N(CCCN(C)C)C2c2ccccc2)cnn1-c1ccccc1 (stereo not given)	none
O=C(O)C1C2CC3OC(=O)C1C3C2 (stereo not given)	none
O=C(C1CCCO1)N1CCN(Cc2c(O)ccc3ccccc23)CC1 (stereo not given)	PGC1a acetyl up 191
O=S(=O)(C/C(=C/CO)S(=O)(=O)c1ccccc1)c1ccccc1	PGC1a acetyl up 112.2
CCCOc1ccc2c(c1)C(=NN=C(N)N)c1cc(OCCC)ccc1-2	PGC1a acetyl up 75
OC[C@H]1[C@H](c2ccc(C#CC3CCCC3)cc2)[C@@H]2CN(CCC(F)(F)F)CCCCN12	PGC1a acetyl up 65
Cc1cc(=O)[nH]c(SCC(=O)N2CCc3ccccc3C2)n1	none
O=C(C(Br)=Cc1ccccc1)c1ccccc1	PGC1a acetyl up 159.7
Cc1cccc(-c2nsc(SCC(=O)N3CCCC3)n2)c1	none
COc1cc(C(=O)O)ccc1Cl	none
CC(=O)N(c1cccc(C)c1)S(=O)(=O)c1ccc(Cl)cc1	none
C/C(N)=C(/C#N)C(=O)COc1ncnc2ccc(Br)cc12	PGC1a acetyl up 90
C[C@@H]1CN([C@H](C)CO)C(=O)CCCn2nncc2CO[C@@H]1CN(C)S(=O)(=O)c1cn(C)cn1	none
CCCNC(=O)Nc1ccc2c(c1)C(=O)N(C)C[C@H](OC)[C@H](C)CN(CC1CCCC1)[C@@H](C)CO2	none
CC(C)NC(=O)c1c(O)c2ccccc2[nH]c1=O	PGC1a acetyl up 97
COc1ccc(-c2cnc3c(c2)C(=O)N([C@H](C)CO)C[C@@H](C)[C@@H](CN(C)C(=O)Nc2c(C)noc2C)O3)cc1	none
Cc1ccccc1S(=O)(=O)N[C@H]1CC[C@H](CCn2cc(Cc3ccccc3)nn2)O[C@@H]1CO	none
C=CCN(c1ccc(C(=O)Nc2ccc3c(c2)OCO3)cc1)S(C)(=O)=O	none
O=C1CSC(=Nc2ccc(Cl)cc2)N1Cc1ccco1	none
CC(/C=N/N1CCN(Cc2ccccc2)CC1)=C\c1ccccc1	none
C=CCNC(=O)CC1Nc2c3ccccc3nc(=S)n2C1=O (stereo not given)	none
O=C(NCc1ccc2c(c1)OCO2)C1CCN(S(=O)(=O)c2cccs2)CC1	PGC1a acetyl up 83
O=c1c(Cl)c(Cl)cnn1Cc1nnc(-c2ccc(Cl)cc2)o1	PGC1a acetyl up 72.9
Cc1cc(S(=O)(=O)Nc2ccc3ccccc3c2)c(C)s1	PGC1a acetyl up 58
O=C(Cn1cc(C(=O)c2cccs2)c2ccccc21)NCC1CCCO1 (stereo not given)	PGC1a acetyl up 85.7
C=CC[C@@H](CC(=O)N[C@@H](CO)Cc1ccccc1)C(=O)N[C@@H](COC(=O)[C@@H](CC=C)CC(=O)OC(C)(C)C)Cc1c[nH]c2ccccc12	PGC1a acetyl up 154.7
N#Cc1cccc(C#N)c1NCC1CCCO1 (stereo not given)	none
COc1cc(C=C(C(C)=O)C(C)=O)ccc1O	none
CCCc1nnc(NC(=O)CN2CCOCC2)s1	PGC1a acetyl up 93
COc1cc(NC(=S)NN2CCOCC2)cc(OC)c1	none
C[C@@H]1CCCCO[C@H](CN(C)Cc2ccc(C(F)(F)F)cc2)[C@H](C)CN([C@H](C)CO)C(=O)c2cc(NC(=O)Cc3ccccc3)ccc2O1	none
C[C@@H]1CN([C@H](C)CO)C(=O)c2cc(NC(=O)Nc3ccc(F)cc3)ccc2O[C@@H](C)CCCCO[C@@H]1CN(C)C(=O)NC1CCCCC1	none
CN(C)c1ccc(/C=C/c2ccc3c4ccccc4ccc3[n+]2-c2ccccc2)cc1	none
Cn1nnnc1Sc1ncnc2scc(-c3ccc(C#N)cc3)c12	PGC1a acetyl up 74
NC(=O)C1CCCCc2c1[nH]c1ccc(Cl)cc21 (stereo not given)	PGC1a acetyl up 664
Cc1ccc(S(=O)(=O)CCSC(=N)N)cc1	PGC1a acetyl up 67
O=C(CC1CC1)N[C@@H]1CC[C@H](CCNS(=O)(=O)c2ccc(Cl)cc2)O[C@H]1CO	none
O=C(CC1CC1)N[C@H]1CC[C@@H](CCNS(=O)(=O)c2ccc(Cl)cc2)O[C@@H]1CO	none
Cc1ccc(NC(=O)CCC(=O)N/N=C/c2ccc([N+](=O)[O-])o2)cc1C	PGC1a acetyl up 126
CC(=O)NC(c1cccc(F)c1)c1nc(-c2cccc(C(C)C)c2)cs1 (stereo not given)	none
CC(=O)OC[C@]12CC[C@H]3[C@@](C)(CC[C@H]4C(C)(C)CCC[C@]34C)[C@@H]1CC(C1=CC(=O)OC1O)O2 (stereo not given in full)	none
CC(=O)Nc1cc(OC(C)=O)c2nonc2c1OC(C)=O	none
O=C(CC(Nc1ccc(F)cc1)C(=O)O)c1ccccc1 (stereo not given)	PGC1a acetyl up 76
COc1cc(/C=C2\COC/C(=C\c3ccc(O)c(OC)c3)C2=O)ccc1O	PGC1a acetyl up 90
CC(c1ccccc1)N1C(=O)NC(NC(=O)c2cccnc2)(C(F)(F)F)C1=O (stereo not given)	PGC1a acetyl up 74.3
CCC(=O)Nc1nnc(SCCOC)s1	none
N#CCc1ccc(NC(=O)/C=C/c2ccc([N+](=O)[O-])o2)cc1	PGC1a acetyl up 299
Clc1ccc(CSc2nnc(-c3cccnc3)n2Cc2ccco2)c(Cl)c1	PGC1a acetyl up 74
C/C=C/c1ccc2c(c1)O[C@H](CN(C)C(=O)C1CC1)[C@H](C)CN([C@@H](C)CO)S2(=O)=O	none
Cc1cccc(NS(=O)(=O)c2ccc(NC(=O)CN(c3cc([N+](=O)[O-])ccc3C)S(C)(=O)=O)cc2)c1	PGC1a acetyl up 377.6
Cc1ccc(-n2c(SCC(N)=O)nnc2-c2ccc(S(=O)(=O)N3CCCCC3)cc2)c(C)c1	PGC1a acetyl up 63
OC[C@H]1[C@@H](c2ccc(C#CC3CCCC3)cc2)[C@@H]2CN(CCC(F)(F)F)CCCCN12	PGC1a acetyl up 60
COc1ccc(OC)c(CN2CCN(C(=O)c3ccc(NS(=O)(=O)c4cccc([N+](=O)[O-])c4)cc3)CC2)c1	none
COc1ccc(/C=N/NC(=O)c2ccc(NC(=O)c3cccc([N+](=O)[O-])c3)cc2)c(OC)c1	none
C[C@H](CO)N1C[C@H](C)[C@@H](CN(C)Cc2ccc(C(F)(F)F)cc2)OCc2cnnn2CCCC1=O	none
CC(=O)Nc1cc(C(=O)OCc2cccc([N+](=O)[O-])c2)ccc1C	none
COCCN(C)Cc1nc(C(c2ccccc2)c2ccccc2)no1	none
COc1cccc2c1C(=O)c1c(O)c3c(c(O)c1C2=O)CC(O)(C(C)=O)CC3OC1CC(N(C)C)C(O)C(C)O1 (stereo not given)	none
